For assay [1], the system named is Staphylococcus aureus. As to the kind of experiment: Antibacterial activity against methicillin-resistant Staphylococcus aureus 2884. It counts as functional.
In assay [2] the test system is Staphylococcus aureus. Kind of assay: Antibacterial activity against methicillin-resistant Staphylococcus aureus 2884 isolate at 5 ug by disc diffusion method. Format: functional. The following applies: read-out: IZ. In outline:
(§1)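 Disk diffusion on 100-mm Mueller-Hinton agar plates inoculated with a 0.5 McFarland suspension. Disks: oxacillin 5 μg, cefoxitin 30 μg, ceftobiprole 30 μg, amoxicillin-clavulanic acid 20/10 μg, ofloxacin 5 μg, imipenem 10 μg. Inhibition zone diameters were read per CLSI and CASFM guidelines.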
For orientation: In agar diffusion tests the substance spreads into inoculated agar from a disc or well.

Assay [3] has as its system Staphylococcus aureus. As to the kind of experiment: Antibacterial activity against methicillin-resistant Staphylococcus aureus 2884 isolate by disc diffusion method. Format: functional. A digest of the protocol: as §1
The test system of assay [4] is Staphylococcus aureus. Kind of assay: Antibacterial activity against oxacillin-dependent methicillin-resistant Staphylococcus aureus 2884D isolate. Format: functional.
The test system of assay [5] is Staphylococcus aureus. As to the kind of experiment: Antibacterial activity against oxacillin-dependent methicillin-resistant Staphylococcus aureus 2884D isolate assessed as decrease in log bacterial count at >= 256 ug/ml. Format: functional.
The subject of assay [6] is Staphylococcus aureus. Kind of assay: Antibacterial activity against methicillin-resistant Staphylococcus aureus 2884 isolate assessed as decrease in log bacterial count at 1 ug/ml. It counts as functional.
Assay [7] has as its system Staphylococcus aureus. Kind of assay: Effect on blaZ gene expression in oxacillin-dependent methicillin-resistant Staphylococcus aureus 2884D isolate at 0.5 ug/ml by RT-PCR. Format: functional, organism-based. In outline: (§2)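 TaqMan real-time RT-PCR on RNA from exponential-phase cells grown with or without 0.5 μg/ml oxacillin; the dependent strain was also grown on blood agar without oxacillin. Each reaction used 25 ng total RNA, 500 nM primers and 100 nM probe. Cycling: 48°C 30 min, 95°C 10 min, then 40 × (95°C 15 s, 60°C 1 min). Quantified by C_T against a standard curve, expressed relative to 16S; triplicate runs.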

Assay [8] relates to Staphylococcus aureus. Kind of assay: Effect on blaZ gene expression in oxacillin-dependent methicillin-resistant Staphylococcus aureus 2884D isolate at 0.5 ug/ml in presence of blood agar by RT-PCR. Format: functional, organism-based. A digest of the protocol:
as §2

In assay [9] the test system is Staphylococcus aureus. As to the kind of experiment: Induction of blaR1 gene expression in methicillin-resistant Staphylococcus aureus 2884 isolate by RT-PCR. It counts as functional, organism-based. A digest of the protocol: as §2
Assay [10] has as its system Staphylococcus aureus. As to the kind of experiment: Induction of blaI mRNA expression in methicillin-resistant Staphylococcus aureus 2884 isolate by RT-PCR. It counts as functional, organism-based. A digest of the protocol: as §2
For assay [11], the system named is Staphylococcus aureus. Kind of assay: Induction of blaI mRNA expression in oxacillin-dependent methicillin-resistant Staphylococcus aureus 2884D isolate by RT-PCR. It counts as functional, organism-based. In outline:
as §2

Assay [12] has as its system Staphylococcus aureus. As to the kind of experiment: Decrease in PBP2 gene expression in oxacillin-dependent methicillin-resistant Staphylococcus aureus 2884D isolate by RT-PCR. Format: functional, organism-based. In outline:
as §2

Assay [13] has as its system Staphylococcus aureus. As to the kind of experiment: Effect on vraSR gene expression in oxacillin-dependent methicillin-resistant Staphylococcus aureus 2884D isolate in presence of blood agar by RT-PCR. It counts as functional, organism-based. In outline: as §2
In assay [14] the test system is Staphylococcus aureus. As to the kind of experiment: Induction of blaR1 gene expression in oxacillin-dependent methicillin-resistant Staphylococcus aureus 2884D isolate by RT-PCR. Format: functional, organism-based. A digest of the protocol:
as §2

Assay [15] has as its system Staphylococcus aureus. As to the kind of experiment: Antibacterial activity against oxacillin-dependent methicillin-resistant Staphylococcus aureus 2884D isolate at 5 ug by disc diffusion method. Format: functional, organism-based. A digest of the protocol:
as §1

Assay [16] deals with Staphylococcus aureus. As to the kind of experiment: Antibacterial activity against methicillin-resistant Staphylococcus aureus 2884 isolate at 30 ug by disc diffusion method. Format: functional, organism-based. In outline:
as §1

Each structure is given as a SMILES string. Values after ≈ are worked out from the molar mass of the structure shown. Active and inactive are the calls of the source.

Regarding `CO[C@@]1(NC(=O)Cc2cccs2)C(=O)N2C(C(=O)O)=C(COC(N)=O)CS[C@@H]21` (single isomer, unassigned) [CEFOXITIN], in [1], the minimal inhibitory concentration (MIC) (commonly the smallest concentration in the dilution series that meets the test's criterion for growth inhibition) was determined as 32 µg/mL (≈ 74.9 µM). In addition, the zone of inhibition at 5 µg/disc in assay [2] amounted to 13 mm.

Consider `Nc1nc(/C(=N/O)C(=O)N[C@@H]2C(=O)N3C(C(=O)O)=C(/C=C4\CCN([C@@H]5CCNC5)C4=O)CS[C@H]23)ns1` [CEFTOBIPROLE], for which the lowest concentration to inhibit growth in assay [1] (MIC) was 2 µg/mL (≈ 3.74 µM). Besides, in assay [3], the “inhibition zone (IZ)” value was found to be 34 mm.

`Cc1onc(-c2ccccc2)c1C(=O)N[C@@H]1C(=O)N2[C@@H]1SC(C)(C)[C@@H]2C(=O)O` [OXACILLIN]: the MIC in assay [1] was 64 µg/mL (≈ 159 µM); in assay [4], ≥ 256 µg/mL. In addition, the figures for the CFU/ml in assay [5] and in assay [6] were 3 and 4, respectively. In addition, the zone of inhibition at 5 µg/disc in [2] stood at 15 mm. In addition, the outcome in assay [7], in assay [8], in assay [9], in [11] and in assay [13] was inactive. The outcome in [10], in assay [12] and in assay [14] was Active.

Regarding `CC1COc2c(N3CCN(C)CC3)c(F)cc3c(=O)c(C(=O)O)cn1c23` (stereo unspecified) [OFLOXACIN], the result in assay [15] and in [16] was inactive. Further, the zone of inhibition at 5 µg/disc in assay [2] amounted to 15 mm.

With `C[C@@H](O)[C@H]1C(=O)N2C(C(=O)O)=C(SCCNC=N)C[C@H]12` [IMIPENEM ANHYDROUS], 8 µg/mL (≈ 26.7 µM) was the least that counted as inhibitory in [1] (MIC).

(Values after ChEMBL document CHEMBL1156418, “Identification and phenotypic characterization of a beta-lactam-dependent, methicillin-resistant Staphylococcus aureus strain” (2007).)
